Holding throughout (type): functional
Experiment [1] relates to Klebsiella pneumoniae. The experiment can be described thus: Antimicrobial activity against multidrug-resistant Klebsiella pneumoniae isolates by microdilution method. The method, boiled down:
(§1)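 Broth microdilution MICs following CLSI, in cation-adjusted Mueller-Hinton broth, using custom-made panels that include piperacillin-tazobactam. Tested against 102 multidrug-resistant clinical Klebsiella pneumoniae isolates, a subset of 25 of which produce KPC carbapenemase. Cephalosporin-clavulanate combinations use clavulanate at a constant 4 mg/liter. Susceptible and resistant categories are assigned by CLSI criteria.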

In experiment [2] the test system is Klebsiella pneumoniae. The experiment can be described thus: Antimicrobial activity against beta lactamase KPC-producing Klebsiella pneumoniae isolates assessed as susceptible isolates by microdilution method. An outline of the steps:
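Broth microdilution in cation-adjusted Mueller-Hinton broth following CLSI criteria, using customized panels that included piperacillin-tazobactam. MICs were read as the endpoint, and susceptibility was categorized by CLSI criteria.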

For experiment [3], the system named is Klebsiella pneumoniae. The experiment can be described thus: Antimicrobial activity against multidrug-resistant Klebsiella pneumoniae isolates assessed as susceptible isolates by microdilution method. The method, boiled down:
as §1

Experiment [4] relates to Klebsiella pneumoniae. The experiment can be described thus: Antimicrobial activity against beta lactamase KPC-producing Klebsiella pneumoniae isolates by microdilution method. An outline of the steps:
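Broth microdilution MICs following CLSI, in cation-adjusted Mueller-Hinton broth, using custom-made panels that include piperacillin-tazobactam. Cephalosporin-clavulanate combinations use clavulanate at a constant 4 mg/liter. Susceptible and resistant categories are assigned by CLSI criteria.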

The test system of experiment [5] is Klebsiella pneumoniae. The experiment can be described thus: Antimicrobial activity against beta lactamase KPC-producing Klebsiella pneumoniae isolates assessed as resistance isolates by microdilution method. The method, boiled down: as §1
Experiment [6] deals with Klebsiella pneumoniae. The experiment can be described thus: Antimicrobial activity against multidrug-resistant Klebsiella pneumoniae isolates assessed as resistance isolates by microdilution method. An outline of the steps:
as §1

The test system of experiment [7] is Klebsiella pneumoniae. The experiment can be described thus: Antimicrobial activity against beta lactamase KPC-producing Klebsiella pneumoniae isolates by microdilution method in presence of beta-lactamase inhibitor Tazobactam. An outline of the steps: (§2)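 Broth microdilution in cation-adjusted Mueller-Hinton broth following CLSI criteria, using customized panels that included piperacillin-tazobactam. The 25 clinical KPC-producing K. pneumoniae isolates belong to a set of 102 multidrug-resistant strains. MICs were read as the endpoint, and susceptibility was categorized by CLSI criteria.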

Experiment [8] concerns Klebsiella pneumoniae. Put plainly: Antimicrobial activity against beta lactamase KPC-producing Klebsiella pneumoniae isolates assessed as susceptible isolates by microdilution method in presence of beta-lactamase inhibitor Tazobactam. The method, boiled down:
as §2

Experiment [9] concerns Klebsiella pneumoniae. The experiment can be described thus: Antimicrobial activity against multidrug-resistant Klebsiella pneumoniae isolates assessed as susceptible isolates by microdilution method in presence of beta-lactamase inhibitor Tazobactam. An outline of the steps: as §1
The subject of another experiment is Escherichia coli. The experiment can be described thus: Antimicrobial activity against Escherichia coli ATCC 25922 by microdilution method.
A further experiment has as its system Pseudomonas aeruginosa. Put plainly: Antimicrobial activity against Pseudomonas aeruginosa ATCC 27853 by microdilution method.
Experiment [10] deals with Klebsiella pneumoniae. The experiment can be described thus: Antimicrobial activity against Klebsiella pneumoniae ATCC 700603 by microdilution method.

Values after ≈ are worked out from the molar mass of the structure shown.

Consider `C[C@@H](O)[C@H]1C(=O)N2C(C(=O)O)=C(SCCNC=N)C[C@H]12` [IMIPENEM ANHYDROUS], for which the values for the MIC50 in the experiment with Klebsiella pneumoniae [1] and in the experiment with Klebsiella pneumoniae [4] were 0.5 µg/mL (≈ 1.67 µM) and 8 µg/mL (≈ 26.7 µM), respectively. The MIC90 was 8 µg/mL (≈ 26.7 µM) against Klebsiella pneumoniae [1] and over 16 µg/mL in the experiment with Klebsiella pneumoniae [4]. Moreover, the values for the Activity in the experiment with Klebsiella pneumoniae [2] and with Klebsiella pneumoniae [3] were 12% and 75.5%, respectively.

GENTAMICIN: the MIC50 in the experiment with Klebsiella pneumoniae [1] and against Klebsiella pneumoniae [4] was 8 µg/mL in each case. For the same compound, the figures for the MIC90 in the experiment on Klebsiella pneumoniae [1] and with Klebsiella pneumoniae [4] were over 64 µg/mL and 16 µg/mL, respectively. In addition, the Activity with Klebsiella pneumoniae [5] worked out at 12%; in the experiment with Klebsiella pneumoniae [2] it was 44%; in the experiment with Klebsiella pneumoniae [6], 39.2%; in the experiment with Klebsiella pneumoniae [3], 25.5%.

Take `CCN1CCN(C(=O)N[C@@H](C(=O)N[C@@H]2C(=O)N3[C@@H]2SC(C)(C)[C@@H]3C(=O)O)c2ccccc2)C(=O)C1=O` [PIPERACILLIN]: in the experiment on Klebsiella pneumoniae [7], the MIC50 is over 64 µg/mL and the MIC90 was over 64 µg/mL. The Activity with Klebsiella pneumoniae [8] is recorded as 0%. Moreover, the Activity in the experiment with Klebsiella pneumoniae [9] was 38.2%.

Regarding `NCC[C@H](O)C(=O)N[C@@H]1C[C@H](N)[C@@H](O[C@H]2O[C@H](CN)[C@@H](O)[C@H](O)[C@H]2O)[C@H](O)[C@H]1O[C@H]1O[C@H](CO)[C@@H](O)[C@H](N)[C@H]1O` [AMIKACIN], the MIC50 in the experiment on Klebsiella pneumoniae [1] is 2 µg/mL (≈ 3.42 µM); against Klebsiella pneumoniae [4], 32 µg/mL (≈ 54.6 µM). Further, the MIC90 against Klebsiella pneumoniae [1] and against Klebsiella pneumoniae [4] was 32 µg/mL (≈ 54.6 µM) in each case. The Activity in the experiment on Klebsiella pneumoniae [5] is reported as 0%; in the experiment with Klebsiella pneumoniae [2], 48%; in the experiment on Klebsiella pneumoniae [6] it was 4.9%; in the experiment on Klebsiella pneumoniae [3] it was 78.4%.

Turning to `NC[C@H]1O[C@H](O[C@H]2[C@H](O)[C@@H](O[C@H]3O[C@H](CO)[C@@H](O)[C@H](N)[C@H]3O)[C@H](N)C[C@@H]2N)[C@H](N)C[C@@H]1O` [TOBRAMYCIN], the MIC50 in the experiment with Klebsiella pneumoniae [1] and against Klebsiella pneumoniae [4] was 32 µg/mL (≈ 68.4 µM) throughout. Moreover, the Activity was determined as 92% in the experiment with Klebsiella pneumoniae [5], 8% in the experiment on Klebsiella pneumoniae [2], 76.5% in the experiment on Klebsiella pneumoniae [6] and 10.8% in the experiment on Klebsiella pneumoniae [3]. In addition, the MIC90 in the experiment with Klebsiella pneumoniae [4] was at least 64 µg/mL.

Take `CC(C)(O/N=C(\C(=O)N[C@@H]1C(=O)N2C(C(=O)[O-])=C(C[n+]3ccccc3)CS[C@H]12)c1csc(N)n1)C(=O)O` [CEFTAZIDIME]: the MIC50 in the experiment with Klebsiella pneumoniae [1] and with Klebsiella pneumoniae [4] was over 32 µg/mL each time. Moreover, the MIC90 in the experiment with Klebsiella pneumoniae [1] and against Klebsiella pneumoniae [4] was over 32 µg/mL in each case. For the same compound, the Activity with Klebsiella pneumoniae [2] is recorded as 0%; in the experiment with Klebsiella pneumoniae [3] it was 9.8%.

As to `CN(C)c1cc(NC(=O)CNC(C)(C)C)c(O)c2c1C[C@H]1C[C@H]3[C@H](N(C)C)C(O)=C(C(N)=O)C(=O)[C@@]3(O)C(O)=C1C2=O` [TIGECYCLINE], the MIC50 with Klebsiella pneumoniae [1] and against Klebsiella pneumoniae [4] was 1 µg/mL (≈ 1.71 µM) throughout. In addition, the MIC90 in the experiment on Klebsiella pneumoniae [1] and against Klebsiella pneumoniae [4] was 2 µg/mL (≈ 3.41 µM) each time. Moreover, the results for the Activity with Klebsiella pneumoniae [2] and in the experiment on Klebsiella pneumoniae [3] were 96% and 90.2%, respectively.

Take `CN[C@@H]1[C@@H](O)[C@@H](O[C@@H]2[C@@H](O)[C@H](O[C@H]3OC(CNCCO)=CC[C@H]3N)[C@@H](N)C[C@H]2NC(=O)[C@@H](O)CCN)OC[C@]1(C)O` [PLAZOMICIN]: the MIC50 against Klebsiella pneumoniae [1] and with Klebsiella pneumoniae [4] was 0.5 µg/mL (≈ 0.844 µM) each time. The MIC90 in the experiment on Klebsiella pneumoniae [1] and against Klebsiella pneumoniae [4] was 1 µg/mL (≈ 1.69 µM) in each case. Also, the MIC in the experiment with Escherichia coli worked out at 0.5 µg/mL (≈ 0.844 µM); in the experiment with Pseudomonas aeruginosa, 4 µg/mL (≈ 6.75 µM); in the experiment on Klebsiella pneumoniae [10] it was 0.25 µg/mL (≈ 0.422 µM).

Consider `NCC[C@H](O)C(=O)N[C@@H]1C[C@H](N)[C@@H](O[C@H]2O[C@H](CN)CC[C@H]2N)[C@H](O)[C@H]1O[C@H]1O[C@H](CO)[C@@H](O)[C@H](N)[C@H]1O` [ARBEKACIN], for which the MIC50 in the experiment with Klebsiella pneumoniae [1] came to 4 µg/mL (≈ 7.24 µM); in the experiment with Klebsiella pneumoniae [4], 8 µg/mL (≈ 14.5 µM). Further, the MIC90 against Klebsiella pneumoniae [1] and against Klebsiella pneumoniae [4] was 16 µg/mL (≈ 29 µM) in each case.

For `NC[C@@H]1O[C@H](O[C@H]2[C@@H](O)[C@H](O[C@@H]3[C@@H](O)[C@H](N)C[C@H](N)[C@H]3O[C@H]3O[C@H](CN)[C@@H](O)[C@H](O)[C@H]3N)O[C@@H]2CO)[C@H](N)[C@@H](O)[C@@H]1O` [FRAMYCETIN], in the experiment on Klebsiella pneumoniae [1], the MIC50 came out at 2 µg/mL (≈ 3.25 µM) and the MIC90 was 32 µg/mL (≈ 52.1 µM). Also, in the experiment with Klebsiella pneumoniae [4], the MIC50 turned out to be 2 µg/mL (≈ 3.25 µM) and the MIC90 is 32 µg/mL (≈ 52.1 µM).

The record behind these values is ChEMBL document CHEMBL1649286, “ACHN-490, a neoglycoside with potent in vitro activity against multidrug-resistant Klebsiella pneumoniae isolates” (2009).
